Results: ChEMBL document CHEMBL1138811, “Synthesis, conformational analysis, and cytotoxicity of conformationally constrained aplidine and tamandarin A analogues incorporating a spirolactam beta-turn mimetic” (J Med Chem, 2004)

Assays:
A549 = experiment: Concentration required to inhibit growth of human A549 cell line by 50%; assay type: functional, cell-based
How it was run: (§1)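 SRB colorimetric growth assay in A549 lung and HT-29 colon carcinoma cells. Cells seeded at 5 × 10^3 per well in RPMI and attached for 18 h in drug-free medium. Samples added in (3:7) DMSO/H2O for 48–72 h exposure. Cells fixed with cold 50% (w/v) TCA at 4 °C for 60 min, then stained with 0.4% SRB in 1% acetic acid for 10 min. Bound dye solubilised in Tris, OD read at 490 nm.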

HT-29 = experiment: Concentration required to inhibit growth of human […] cell line by 50% was determined; assay type: functional, cell-based; how it was run: as §1

| Compound | IC50 (A549) [nM] | IC50 (HT-29) [nM] |
| --- | --- | --- |
| CC[C@H](C)C1NC(=O)[C@@H](NC(=O)[C@@H](CC(C)C)N2CCC3(CCCN3C(=O)C(C)=O)C2=O)[C@@H](C)OC(=O)[C@H](Cc2ccc(O)cc2)N(C)C(=O)[C@@H]2CCCN2C(=O)[C@H](CC(C)C)NC(=O)[C@@H](C(C)C)OC(=O)C[C@H]1O (stereo partly drawn) | 93.8 | 93.8 |
| CC[C@H](C)[C@@H]1NC(=O)[C@@H](NC(=O)[C@@H](C)N2CCC3(CCCN3C(=O)C(C)=O)C2=O)[C@@H](C)OC(=O)[C@H](Cc2ccc(OC)cc2)N(C)C(=O)[C@@H]2CCCN2C(=O)[C@H](CC(C)C)NC(=O)[C@H](C)C(=O)[C@@H](C(C)C)OC(=O)C[C@H]1O (stereo partly drawn) | 8.55 | 8.9 |
| CC[C@H](C)[C@@H]1NC(=O)[C@@H](NC(=O)[C@@H](C)N2CCC3(CCCN3C(=O)C(C)C)C2=O)[C@@H](C)OC(=O)[C@H](Cc2ccc(OC)cc2)N(C)C(=O)[C@@H]2CCCN2C(=O)[C@H](CC(C)C)NC(=O)[C@H](C)C(=O)[C@@H](C(C)C)OC(=O)C[C@H]1O (stereo partly drawn) | 89.1 | 89.1 |
| CC[C@H](C)[C@@H]1NC(=O)[C@@H](NC(=O)[C@@H](C)N2CCC3(CCCN3C(=O)OC(C)(C)C)C2=O)[C@@H](C)OC(=O)[C@H](Cc2ccc(OC)cc2)N(C)C(=O)[C@@H]2CCCN2C(=O)[C@H](CC(C)C)NC(=O)[C@H](C)C(=O)[C@@H](C(C)C)OC(=O)C[C@H]1O (stereo partly drawn) | 8.68 | 8.68 |
| CC[C@H](C)C1NC(=O)[C@@H](NC(=O)[C@@H](CC(C)C)N2CCC3(CCCN3C(=O)C(C)C)C2=O)[C@@H](C)OC(=O)[C@H](Cc2ccc(O)cc2)N(C)C(=O)[C@@H]2CCCN2C(=O)[C@H](CC(C)C)NC(=O)[C@@H](C(C)C)OC(=O)C[C@H]1O (stereo partly drawn) | 93.8 | 93.8 |
| CC[C@H](C)C1NC(=O)[C@@H](NC(=O)[C@@H](CC(C)C)N2CCC3(CCCN3C(=O)OC(C)(C)C)C2=O)[C@@H](C)OC(=O)[C@H](Cc2ccc(O)cc2)N(C)C(=O)[C@@H]2CCCN2C(=O)[C@H](CC(C)C)NC(=O)[C@@H](C(C)C)OC(=O)C[C@H]1O (stereo partly drawn) | 4.56 | 4.56 |
| C=C(C)C(=O)N1CCCC12CCN([C@H](CC(C)C)C(=O)N[C@@H]1C(=O)NC([C@@H](C)CC)[C@H](O)CC(=O)O[C@H](C(C)C)C(=O)N[C@@H](CC(C)C)C(=O)N3CCC[C@H]3C(=O)N(C)[C@@H](Cc3ccc(O)cc3)C(=O)O[C@@H]1C)C2=O (stereo partly drawn) | 93.9 | 93.9 |
| CC[C@H](C)C1NC(=O)[C@@H](NC(=O)[C@@H](CC(C)C)N(C)C(=O)[C@@H]2CCCN2C(=O)C(C)=O)[C@@H](C)OC(=O)[C@H](Cc2ccc(O)cc2)N(C)C(=O)[C@@H]2CCCN2C(=O)[C@H](CC(C)C)NC(=O)[C@@H](C(C)C)OC(=O)C[C@H]1O (stereo partly drawn) [DEHYDROTAMANDARIN A] | 0.47 | 0.47 |
| CC[C@H](C)C1NC(=O)[C@@H](NC(=O)[C@@H](CC(C)C)N(C)C(=O)[C@@H]2CCCN2C(=O)C(C)O)[C@@H](C)OC(=O)[C@H](Cc2ccc(O)cc2)N(C)C(=O)[C@@H]2CCCN2C(=O)[C@H](CC(C)C)NC(=O)[C@@H](C(C)C)OC(=O)C[C@H]1O (stereo partly drawn) [TAMANDARIN A] | 0.95 | 0.95 |
